Test results published in ChEMBL document CHEMBL1141114, “Adenosine kinase inhibitors. 5. Synthesis, enzyme inhibition, and analgesic activity of diaryl-erythro-furanosyltubercidin analogues” (J Med Chem, 2005).
pIC50: −log10 of the molar value.

Assays:
Rattus norvegicus [1] = assay: Percent inhibition of the licking and biting behavior in response to formalin injection at a dose of 20 mg/Kg when given orally in rat by formalin paw assay; (n=6); type: functional; settings: po
Outline: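 Rats got 20 mg/kg orally in PEG 400 vehicle 2 h before intraplantar formalin, n = 6. Activity is expressed as % inhibition of licking and biting behaviour.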

Adenosine kinase = Adenosine kinase (Homo sapiens, UniProt P55263); assay: Inhibitory concentration against human recombinant adenosine kinase using [14C]AMP as radioligand
Adenosine kinase, sequence (P55263 whole entry): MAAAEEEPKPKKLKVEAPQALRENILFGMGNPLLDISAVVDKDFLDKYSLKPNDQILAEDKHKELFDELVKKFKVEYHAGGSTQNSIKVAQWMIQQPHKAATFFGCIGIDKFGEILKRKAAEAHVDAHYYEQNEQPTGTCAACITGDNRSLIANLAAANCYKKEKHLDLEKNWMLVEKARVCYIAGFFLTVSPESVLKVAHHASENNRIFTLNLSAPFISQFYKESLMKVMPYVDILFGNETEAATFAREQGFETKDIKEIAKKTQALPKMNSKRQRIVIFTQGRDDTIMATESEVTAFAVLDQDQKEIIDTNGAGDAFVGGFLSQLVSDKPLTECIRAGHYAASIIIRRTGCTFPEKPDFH

[2] = Maximum time to achieve plasma concentration at a dose of 3 mg/Kg in rat when given orally; type: ADME, organism-based; settings: po
Outline: (§1)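 Rats and dogs, n = 3 per group. Oral dosing at 3 mg/kg as a suspension in 0.1% methylcellulose; intravenous dosing at 1 mg/kg as a solution in 75% PEG 400/25% saline. Plasma sampled at 0.25, 0.5, 1, 2, 4, 8 and 24 h and drug levels measured by HPLC. […] Parameters reported as mean ± S.D.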

[3] = Bioavailability at a dose of 3 mg/Kg in rat when given orally; type: ADME, organism-based; settings: in vivo, po; outline: as §1
[4] = Maximum plasma concentration at a dose of 1 mg/kg in dog when given i.v.; type: ADME, organism-based, Canis lupus familiaris; set-up: dose 1 mg/kg, route intravenous; settings: iv; outline: as §1
[5] = Maximum plasma concentration at a dose of 3 mg/Kg in dog when given orally; type: ADME, organism-based, Canis lupus familiaris; set-up: dose 3 mg/Kg, route oral; settings: po; outline: as §1
[6] = Plasma clearance at a dose of 3 mg/Kg in dog when given orally; type: ADME, organism-based, Canis lupus familiaris; settings: po; outline: as §1
[7] = Time required to be halved at a dose of 1 mg/Kg in rat when given i.v.; type: ADME, organism-based; settings: in vivo, iv; outline: as §1
[8] = Maximum plasma concentration at a dose of 3 mg/Kg in rat when given orally; type: ADME, organism-based; set-up: dose 3 mg/Kg, route oral; settings: po; outline: as §1
[9] = Time required to be halved at a dose of 3 mg/Kg in rat when given orally; type: ADME, organism-based; settings: in vivo, po; outline: as §1
[10] = Area under the plot of plasma concentration at a dose of 1 mg/Kg in rat when given i.v.; type: ADME; settings: iv; outline: as §1
[11] = Plasma clearance at a dose of 1 mg/kg in dog when given i.v.; type: ADME, organism-based, Canis lupus familiaris; set-up: dose 1 mg/kg, route intravenous; settings: iv; outline: as §1
[12] = Distributed volume at a dose of 3 mg/Kg in dog when given orally; type: ADME, organism-based, Canis lupus familiaris; settings: in vivo, po; outline: as §1
Rattus norvegicus [13] = assay: Effective dose for the […] effect measured after 2 hr when given orally in rat by rotarod assay.; type: functional; settings: po
Outline: (§2)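 Fasted male SD rats (90–110 g) were dosed orally at 10–300 mg/kg in 0.1% MC. They were first trained to walk on a rotarod at 5 rpm for 150 s. Walking time, as a measure of sedation and ataxia, was recorded at 0, 0.5, 1, 2 and 5 h after dosing, with a 150 s cutoff.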

[14] = Distributed volume at a dose of 1 mg/Kg in rat when given i.v.; type: ADME, organism-based; settings: in vivo, iv; outline: as §1
Monkey = assay: Effective dose for the analgesic effect measured after bradykinin injection when given orally by marmoset monkey bradykinin-induced licking; (n=6); type: functional; settings: po
Outline: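 Six male marmosets (Callithrix jacchus, 250–340 g) got 0.3, 3, 10 or 30 mg/kg po, or 0.1% MC vehicle. At 60 min, 100 μL of 1 mM bradykinin in saline was injected intraplantar, alternating feet. Pain behaviour was scored 0–3 every 15 s for 15 min from video. Sessions were 2 weeks apart.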

Rattus norvegicus [15] = assay: Effective dose for the analgesic effect measured at 3 hr after administration when given orally by hot plate assay; (n=6); type: functional; settings: po
Outline: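 Fasted male SD rats (150–200 g) were gavaged with vehicle or graded doses. Hind-paw lick latency on a 50 °C hot plate (60 s max) was measured before dosing and at 0.5–4 h after.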

[16] = Time required to be halved at a dose of 1 mg/kg in dog when given i.v.; type: ADME, organism-based, Canis lupus familiaris; set-up: dose 1 mg/kg, route intravenous; settings: in vivo, iv; outline: as §1
[17] = Bioavailability at a dose of 3 mg/Kg in dog when given orally; type: ADME, organism-based, Canis lupus familiaris; settings: in vivo, po; outline: as §1
[18] = Distributed volume at a dose of 1 mg/kg in dog when given i.v.; type: ADME, organism-based, Canis lupus familiaris; set-up: dose 1 mg/kg, route intravenous; settings: in vivo, iv; outline: as §1
[19] = Area under the plot of plasma concentration at a dose of 3 mg/Kg in dog when given orally; type: ADME, Canis lupus familiaris; settings: po, read-out: AUC 0-24h; outline: as §1
[20] = Maximum plasma concentration at a dose of 1 mg/Kg in rat when given i.v.; type: ADME, organism-based; set-up: dose 1 mg/Kg, route intravenous; settings: iv; outline: as §1
[21] = Distributed volume at a dose of 3 mg/Kg in rat when given orally; type: ADME, organism-based; settings: in vivo, po; outline: as §1
[22] = Area under the plot of plasma concentration at a dose of 3 mg/Kg in rat when given orally; type: ADME; settings: po; outline: as §1
[23] = Plasma clearance at a dose of 3 mg/Kg in rat when given orally; type: ADME, organism-based; settings: po; outline: as §1
Rattus norvegicus [24] = assay: Effective dose of the licking and biting behavior in response to formalin injection at a dose of 20 mg/Kg when given orally in rat by formalin paw assay; (n=6); type: functional; settings: po
Rattus norvegicus [25] = assay: Effective dose for the analgesic effect measured after carrageenan injection when given orally by carrageenan-induced mechanical hyperalgesia test; type: functional; settings: po
Outline: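 Fasted male SD rats (100–120 g) were dosed orally with 1, 3 or 10 mg/kg in 0.1% MC 1 h before intraplantar carrageenan (1%, 100 μL/paw). Mechanical hyperalgesia was read by Randall-Selitto analgesimeter at 3, 4 and 5 h after carrageenan.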

Rattus norvegicus [26] = assay: Percent inhibition of the analgesic effect measured after carrageenan injection at a dose of 20 mg/Kg prophylactic when given orally by carrageenan-induced thermal hyperalgesia test; type: functional
Outline: (§3)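 Fasted male SD rats (160–180 g) were injected in the right hind plantar paw with lambda carrageenan (2 mg in 100 μL). They were gavaged with 20 mg/kg or vehicle (PEG400/0.2% Tween/5% propylene glycol), either 0.5 h before (prophylactic) or 2 h after (therapeutic) carrageenan. Hargreaves heat withdrawal was measured in the inflamed and control paws at 3.5–4.5 h.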

Rattus norvegicus [27] = assay: Effective dose for the […] effect measured after 5 h when given orally in rat by rotarod assay.; type: functional; settings: po; outline: as §2
[28] = Plasma clearance at a dose of 1 mg/Kg in rat when given i.v.; type: ADME, organism-based; settings: iv; outline: as §1
Rattus norvegicus [29] = assay: Percent inhibition of the analgesic effect measured after carrageenan injection at a dose of 20 mg/Kg therapeutic when given orally by carrageenan-induced thermal hyperalgesia test; type: functional; outline: as §3
[30] = Maximum time to achieve plasma concentration at a dose of 3 mg/Kg in dog when given orally; type: ADME, organism-based, Canis lupus familiaris; settings: po; outline: as §1
[31] = Area under the plot of plasma concentration at a dose of 1 mg/kg in dog when given i.v.; type: ADME, organism-based, Canis lupus familiaris; set-up: dose 1 mg/kg, route intravenous; settings: iv, read-out: AUC 0-24h; outline: as §1
[32] = Time required to be halved at a dose of 3 mg/Kg in dog when given orally; type: ADME, organism-based, Canis lupus familiaris; settings: in vivo, po; outline: as §1

N#Cc1ccc(Nc2ncnc3c2c(-c2ccc(Cl)cc2)cn3[C@@H]2OC[C@@H](O)[C@H]2O)cc1
inhibition in vivo at 20 mg/kg (Rattus norvegicus [1]): 75%
pIC50 (Adenosine kinase): 8.15

Nc1cccc(-c2cn([C@@H]3OC[C@@H](O)[C@H]3O)c3ncnc(Nc4ccc(F)cc4)c23)c1
inhibition in vivo at 20 mg/kg (Rattus norvegicus [1]): 31%
pIC50 (Adenosine kinase): 8.00

CCOc1ccc(Nc2ncnc3c2c(-c2ccccc2)cn3[C@@H]2OC[C@@H](O)[C@H]2O)cc1
inhibition in vivo at 20 mg/kg (Rattus norvegicus [1]): 41%
pIC50 (Adenosine kinase): 8.52

O[C@@H]1[C@H](O)CO[C@H]1n1cc(-c2ccccc2)c2c(Nc3ccc(Br)cc3)ncnc21
inhibition in vivo at 20 mg/kg (Rattus norvegicus [1]): 33%
pIC50 (Adenosine kinase): 8.30

C[C@H]1O[C@@H](n2cc(-c3ccccc3)c3c(Nc4ccc(F)cc4)ncnc32)[C@H](O)[C@@H]1O
inhibition in vivo at 20 mg/kg (Rattus norvegicus [1]): 59%

Nc1ncnc2c1c(I)cn2[C@@H]1OC2(CC2)[C@@H](O)[C@H]1O
pIC50 (Adenosine kinase): 6.22

O[C@@H]1[C@H](O)CO[C@H]1n1cc(-c2ccccc2)c2c(Nc3ccc(F)cc3)ncnc21
Tmax [2]: 3.5 h
bioavailability [3]: 61.2%
Cmax [4]: 585 ng/mL
Cmax [5]: 628 ng/mL
CL/F [6]: 6.67 mL/min/kg
half-life [7]: 3.2 h
Cmax [8]: 135 ng/mL
half-life [9]: 3 h
inhibition in vivo at 20 mg/kg (Rattus norvegicus [1]): 76%
AUC0-8h [10]: 785 ng·h/mL
clearance [11]: 6.67 mL/min/kg
Vd [12]: 2.2 L/kg
ED50 (Rattus norvegicus [13]): 21.7 mg/kg
Vd [14]: 6.9 L/kg
ED50 (Monkey): 3.8 mg/kg
ED50 (Rattus norvegicus [15]): 16 mg/kg
pIC50 (Adenosine kinase): 8.22
half-life [16]: 3.9 h
bioavailability [17]: 60%
Vd [18]: 2 L/kg
AUC [19]: 5340 ng·h/mL
Cmax [20]: 523 ng/mL
Vd [21]: 6.2 L/kg
AUC0-8h [22]: 1440 ng·h/mL
CL/F [23]: 25 mL/min/kg
ED50 (Rattus norvegicus [24]): 3.6 mg/kg
ED50 (Rattus norvegicus [25]): 2.4 mg/kg
Inhibition (Rattus norvegicus [26]): 151%
ED50 (Rattus norvegicus [27]): 11.9 mg/kg
clearance [28]: 21.7 mL/min/kg
Inhibition (Rattus norvegicus [29]): 99%
Tmax [30]: 1.6 h
AUC [31]: 2970 ng·h/mL
half-life [32]: 4 h

CCOc1ccc(-c2cn([C@@H]3OC[C@@H](O)[C@H]3O)c3ncnc(Nc4ccccc4OC)c23)cc1
inhibition in vivo at 20 mg/kg (Rattus norvegicus [1]): 16%
pIC50 (Adenosine kinase): 8.28

CCOc1cccc(Nc2ncnc3c2c(-c2ccccc2)cn3[C@@H]2OC[C@@H](O)[C@H]2O)c1
inhibition in vivo at 20 mg/kg (Rattus norvegicus [1]): 76%
pIC50 (Adenosine kinase): 8.70

Nc1ncnc2c1c(I)cn2[C@@H]1OC[C@@H](O)[C@H]1O
pIC50 (Adenosine kinase): 8.22

O[C@H]1[C@H](n2cc(-c3ccccc3)c3c(Nc4ccc(F)cc4)ncnc32)OC2(CC2)[C@H]1O
pIC50 (Adenosine kinase): 9.52

O[C@@H]1[C@H](O)CO[C@H]1n1cc(-c2ccccc2)c2c(Nc3ccc4c(c3)OCCO4)ncnc21
inhibition in vivo at 20 mg/kg (Rattus norvegicus [1]): 80%
pIC50 (Adenosine kinase): 8.40

CC1(C)O[C@@H](n2cc(-c3ccccc3)c3c(Nc4ccccc4)ncnc32)[C@H](O)[C@@H]1O
pIC50 (Adenosine kinase): 5.40

CCOc1ccc(-c2cn([C@@H]3OC[C@@H](O)[C@H]3O)c3ncnc(Nc4ccc(C#N)cc4)c23)cc1
inhibition in vivo at 20 mg/kg (Rattus norvegicus [1]): 84%
pIC50 (Adenosine kinase): 8.70

O[C@@H]1[C@H](O)CO[C@H]1n1cc(-c2ccccc2)c2c(Nc3ccccc3)ncnc21
inhibition in vivo at 20 mg/kg (Rattus norvegicus [1]): 78%
pIC50 (Adenosine kinase): 8.40

Cc1ccccc1-c1cn([C@@H]2OC[C@@H](O)[C@H]2O)c2ncnc(Nc3ccc4c(c3)OCCO4)c12
inhibition in vivo at 20 mg/kg (Rattus norvegicus [1]): 99%
pIC50 (Adenosine kinase): 9.00
